Source: article PMC4969713 (Journal of Alzheimer's Disease, 2016)
Entries after “also recorded” stand apart in the source; their conditions may differ. Structures can show the parent of a compound that is named as a salt.

Tests used:
[1] = test system: calcium channels of L type; test: Target panel binding, calcium channel L type
[2] = Phase I pharmacokinetics, single PO dose; format: in vivo, human; details: human, blood, po
Adrenergic α1D = Adrenergic α1D (Homo sapiens, UniProt P25100); test: Radioligand competition, adrenergic α1D; format: binding
Sequence of Adrenergic α1D (P25100 whole entry): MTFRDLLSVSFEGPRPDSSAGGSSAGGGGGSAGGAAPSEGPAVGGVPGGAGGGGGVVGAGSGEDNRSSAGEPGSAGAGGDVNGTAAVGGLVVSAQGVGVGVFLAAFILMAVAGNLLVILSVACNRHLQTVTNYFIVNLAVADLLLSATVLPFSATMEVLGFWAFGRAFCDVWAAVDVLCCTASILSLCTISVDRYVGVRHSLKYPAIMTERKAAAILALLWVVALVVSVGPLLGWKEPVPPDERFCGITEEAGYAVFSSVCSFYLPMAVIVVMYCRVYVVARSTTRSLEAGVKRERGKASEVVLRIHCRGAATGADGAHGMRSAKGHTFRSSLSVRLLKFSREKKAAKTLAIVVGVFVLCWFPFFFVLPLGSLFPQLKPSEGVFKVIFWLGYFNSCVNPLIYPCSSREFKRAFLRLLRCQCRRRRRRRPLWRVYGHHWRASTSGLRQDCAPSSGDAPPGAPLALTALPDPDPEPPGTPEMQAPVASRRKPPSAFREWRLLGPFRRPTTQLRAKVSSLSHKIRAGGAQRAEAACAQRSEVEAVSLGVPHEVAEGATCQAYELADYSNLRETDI

[3] = Stability in human blood plasma; format: in vitro ADME; details: 30-min incubation, room temperature
histamine H3 receptor = histamine H3 receptor (Homo sapiens, UniProt Q9Y5N1); test: Radioligand binding competition, histamine H3
Sequence of histamine H3 receptor (Q9Y5N1 whole entry, species assumed): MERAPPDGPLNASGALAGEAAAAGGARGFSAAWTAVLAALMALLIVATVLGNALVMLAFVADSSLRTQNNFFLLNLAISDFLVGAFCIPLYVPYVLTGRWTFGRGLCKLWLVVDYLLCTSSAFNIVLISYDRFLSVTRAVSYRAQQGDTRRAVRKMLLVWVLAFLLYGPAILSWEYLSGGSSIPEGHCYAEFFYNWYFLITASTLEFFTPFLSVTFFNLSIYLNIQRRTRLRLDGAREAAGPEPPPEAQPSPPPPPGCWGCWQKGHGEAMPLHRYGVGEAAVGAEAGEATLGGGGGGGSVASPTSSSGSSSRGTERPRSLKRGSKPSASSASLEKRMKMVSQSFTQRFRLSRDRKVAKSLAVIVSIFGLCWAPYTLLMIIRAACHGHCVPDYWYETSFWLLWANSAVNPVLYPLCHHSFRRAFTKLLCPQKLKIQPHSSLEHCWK

5-HT2B receptor = 5-HT2B receptor (Rattus norvegicus, UniProt P30994); test: Rat stomach fundus contraction assay
Sequence of 5-HT2B receptor (P30994 whole entry): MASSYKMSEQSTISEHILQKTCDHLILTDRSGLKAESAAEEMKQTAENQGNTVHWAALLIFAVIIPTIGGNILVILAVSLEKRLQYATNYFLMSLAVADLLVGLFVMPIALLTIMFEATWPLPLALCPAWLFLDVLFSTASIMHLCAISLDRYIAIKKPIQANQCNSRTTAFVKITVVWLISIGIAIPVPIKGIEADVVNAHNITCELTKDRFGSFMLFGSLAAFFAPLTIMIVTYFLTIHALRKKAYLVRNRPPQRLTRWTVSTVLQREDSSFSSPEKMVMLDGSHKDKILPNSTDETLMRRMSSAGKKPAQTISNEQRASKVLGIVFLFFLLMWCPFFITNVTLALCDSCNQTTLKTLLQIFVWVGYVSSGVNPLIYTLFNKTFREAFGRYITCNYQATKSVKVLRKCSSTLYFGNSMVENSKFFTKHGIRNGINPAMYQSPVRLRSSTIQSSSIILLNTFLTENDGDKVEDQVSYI

[4] = test system: rhesus macaques (Macaca Mulatta); test: 30 days toxicity, monkeys; format: in vivo; details: 5 mg/kg PO daily
Wistar rats [5] = test: 180 days toxicity, rats; format: in vivo
5-HT2A receptor = 5-HT2A receptor (Homo sapiens, UniProt P28223); test: Radioligand binding competition, 5-HT2A
Sequence of 5-HT2A receptor (P28223 whole entry): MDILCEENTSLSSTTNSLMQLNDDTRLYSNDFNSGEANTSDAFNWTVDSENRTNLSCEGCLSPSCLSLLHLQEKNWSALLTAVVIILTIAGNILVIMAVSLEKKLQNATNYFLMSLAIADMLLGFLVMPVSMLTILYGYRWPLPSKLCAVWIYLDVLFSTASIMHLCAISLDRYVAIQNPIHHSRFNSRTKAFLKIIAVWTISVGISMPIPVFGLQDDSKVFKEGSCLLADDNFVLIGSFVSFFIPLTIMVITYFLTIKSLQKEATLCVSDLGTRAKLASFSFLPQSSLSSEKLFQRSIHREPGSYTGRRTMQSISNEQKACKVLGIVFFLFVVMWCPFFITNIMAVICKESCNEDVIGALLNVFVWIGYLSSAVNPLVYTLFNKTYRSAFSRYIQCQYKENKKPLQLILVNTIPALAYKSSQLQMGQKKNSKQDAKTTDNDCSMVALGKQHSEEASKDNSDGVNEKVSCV

[6] = test system: outbreed male and female rats; test: Reproductive toxicology in rats; format: in vivo
Summary of the method: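 Outbred male and female rats weighing 220–250 g received test compound in 0.9% physiological solution intragastrically at 1.0 or 25.0 mg/kg. Assessments covered embryotoxicity, offspring development, mating and fertilization capability, and reproductive function.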

[7] = Pharmacokinetics in Wistar rats, IV/IP/PO; format: in vivo; details: for Fabs: based on AUC0 ⟶240; for Cmax / Tmax / half-life / k el / AUC: Wistar, rat, plasma, 5 mg/kg
hERG potassium channel = hERG potassium channel (Homo sapiens, UniProt Q12809); test: hERG single cell patch clamp in HEK cells
Sequence of hERG potassium channel (Q12809 whole entry): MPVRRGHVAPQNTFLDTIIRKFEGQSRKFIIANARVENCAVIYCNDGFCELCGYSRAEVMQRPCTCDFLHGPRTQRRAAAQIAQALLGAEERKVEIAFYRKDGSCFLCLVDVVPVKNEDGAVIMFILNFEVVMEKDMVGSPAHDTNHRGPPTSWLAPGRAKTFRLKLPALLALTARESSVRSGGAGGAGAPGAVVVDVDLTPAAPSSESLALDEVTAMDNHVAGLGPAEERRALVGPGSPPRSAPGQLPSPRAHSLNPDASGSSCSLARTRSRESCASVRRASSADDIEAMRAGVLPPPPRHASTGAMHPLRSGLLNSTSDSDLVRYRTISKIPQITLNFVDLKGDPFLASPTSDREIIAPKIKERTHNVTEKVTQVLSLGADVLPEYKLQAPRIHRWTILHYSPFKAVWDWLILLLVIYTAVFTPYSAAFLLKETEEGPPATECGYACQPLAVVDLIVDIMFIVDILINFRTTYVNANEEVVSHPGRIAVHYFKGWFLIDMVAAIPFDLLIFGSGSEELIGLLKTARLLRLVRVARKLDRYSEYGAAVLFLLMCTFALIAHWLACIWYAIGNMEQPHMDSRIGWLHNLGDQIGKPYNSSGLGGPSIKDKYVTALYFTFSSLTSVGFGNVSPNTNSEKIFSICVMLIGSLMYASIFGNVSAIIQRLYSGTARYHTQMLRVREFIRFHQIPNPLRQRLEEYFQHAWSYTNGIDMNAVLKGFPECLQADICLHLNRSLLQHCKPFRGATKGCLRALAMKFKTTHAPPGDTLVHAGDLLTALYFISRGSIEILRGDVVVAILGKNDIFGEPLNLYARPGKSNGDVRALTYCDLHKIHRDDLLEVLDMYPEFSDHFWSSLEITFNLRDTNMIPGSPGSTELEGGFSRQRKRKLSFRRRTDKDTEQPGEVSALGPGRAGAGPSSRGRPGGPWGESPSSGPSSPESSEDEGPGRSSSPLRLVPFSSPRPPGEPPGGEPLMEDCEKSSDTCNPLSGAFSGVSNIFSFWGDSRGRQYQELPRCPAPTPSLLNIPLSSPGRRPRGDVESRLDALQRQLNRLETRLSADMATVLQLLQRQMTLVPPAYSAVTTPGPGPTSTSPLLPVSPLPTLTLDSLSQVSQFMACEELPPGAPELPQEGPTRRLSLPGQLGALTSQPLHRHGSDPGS

femur bone marrow cells = test: Chromosomal aberrations in femur bone marrow cells; format: in vivo, mice
Summary of the method: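 Mice 8–12 weeks old, male and female, were dosed orally with test compound or cyclophosphamide 20 mg/kg. Schedule was single dose with kill at 24 h, or qd for 5 days with kill 6 h after the last dose. Colchicine 4 mg/kg was given orally 2.5 h before decapitation. Femur marrow was put into 0.55% KCl at 37°C for 15 min, then spun. Scoring covered 100 metaphases per animal (500 per group), expressed as % aberrant cells.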

[8] = Stability in aqueous solutions; format: physicochemical; details: 72 h, room temperature
Summary of the method: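 Test compound was incubated for 72 h at room temperature. Media were distilled water, salt solution at pH 4.0 or pH 7.0, and physiological solution at pH 7.4. Read-out was the fraction of the original concentration remaining.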

male BALB/c mice = test: Novel object recognition, scopolamine-induced; format: in vivo; details: 1.0 mg/kg scopolamine; memantine 10 mg/kg; SB-742457 0.2 or 1.0 mg/kg
Summary of the method: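 All drugs were dissolved in saline and given IP; control animals received saline vehicle. Each group had at least 8 male BALB/c mice. Read-out was novel object recognition index, reported as mean ± SE.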

Wistar rats [9] = test: 30 days toxicity, rats; format: in vivo; details: 0.5, 5 and 25 mg/kg PO daily
Summary of the method: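 Wistar rats were randomised to vehicle, 0.5, 5 or 25 mg/kg, with 10 males and 10 females per group. Read-outs were body weight, plasma biochemistry markers, and macro- and microscopic observations.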

Pharmacokinetics in dogs = format: in vivo, dogs (Beagle); details: for Cmax / Tmax / half-life / AUC: Beagle, dog, blood
[10] = Metabolism in human liver S9 fraction; format: in vitro ADME; details: for half-life at 1 µM / half-life at 2 µM: human, liver S9 fraction
5-HT1B receptor = details: Table 2; cited from earlier work
[11] = 1 mg/kg PO qd for 5 days, females
[12] = 1 mg/kg PO qd for 5 days, males

Structure (SMILES): Cc1ccc2c(c1)c1c(n2CCc2ccccc2)CCN(C)C1 [AVN-101, 2,8-dimethyl-5-penethyl-2,3,4,5-tetra-hydro-1h-pyrido[[4,3-B]]indole hydrochloride]
- binding [1]: does not bind
- AUC ([2]; 2 mg): 0.0946 ± 0.0268 ng·h/mL
- Cmax ([2]; 2 mg): 0.00579 ± 0.0029 ng/mL
- half-life ([2]; 2 mg): 846 ± 612 min
- AUC ([2]; 4 mg): 0.211 ± 0.0862 ng·h/mL
- half-life ([2]; 4 mg): 489 ± 134 min
- AUC ([2]; 10 mg): 0.462 ± 0.207 ng·h/mL
- Cmax ([2]; 10 mg): 0.0537 ± 0.0318 ng/mL
- half-life ([2]; 10 mg): 612 ± 153 min
- AUC ([2]; 20 mg): 0.843 ± 0.333 ng·h/mL
- Cmax ([2]; 20 mg): 0.0841 ± 0.0462 ng/mL
- half-life ([2]; 20 mg): 491 ± 125 min
- Tmax ([2]; male): ~1 h
- half-life ([2]; male): 480 to 840 min
- Ki (Adrenergic α1D): 30.2 nM
- residual amount of original compound [3]: 68%
- binding (histamine H3 receptor): totally inactive; also recorded: does not bind
- blockade of α methyl-serotonin-induced fundus contraction (5-HT2B receptor): effectively blocking
- agonistic activity (fundus contraction) (5-HT2B receptor; AVN-101 alone): lacked intrinsic agonistic activity
- signs of toxicity [4]: did not show any signs of toxicity
- toxic effects (Wistar rats [5]; 5 mg/kg PO daily): severe hepatotoxic and moderate cardiotoxic effects
- toxic effects (Wistar rats [5]; 0.25 and 0.5 mg/kg PO daily): substantially less noticeable
- Ki (5-HT2A receptor): 1.2 to 2 nM
- reproductive function, male rats ([6]; 1.0 and 25.0 mg/kg intragastrically daily for 48 days): no reproductive function alteration
- effect in female rats dosed prior to pairing ([6]; daily for 15 days prior to pairing): reduction in the body mass increase of the pregnant rats and their posterity
- embryotoxic / teratogenic effect ([6]; doses up to 25.0 mg/kg, male or female): neither embryotoxic nor teratogenic effect
- Fabs ([7]; IP 5 mg/kg): 26.3%
- Fabs ([7]; PO 5 mg/kg): 8.5%
- Cmax ([7]; ip): 278 ng/mL
- Tmax ([7]; ip): 5 min
- half-life ([7]; ip): 177 min
- k el ([7]; ip): 6.5e-05 s⁻¹
- AUC ([7]; ip, AUC0 ⟶240, IP 5 mg/kg): 1900 ng·h/mL
- AUC ([7]; ip, AUC0 ⟶∞, IP 5 mg/kg): 2830 ng·h/mL
- Cmax ([7]; iv): 847 ng/mL
- Tmax ([7]; iv): 5 min
- half-life ([7]; iv): 57.5 min
- k el ([7]; iv): 0.000202 s⁻¹
- AUC ([7]; iv, AUC0 ⟶240, IV 5 mg/kg): 721 ng·h/mL
- AUC ([7]; iv, AUC0 ⟶∞, IV 5 mg/kg): 7530 ng·h/mL
- Cmax ([7]; po): 50 ng/mL
- Tmax ([7]; po): 5 min
- half-life ([7]; po): 117 min
- k el ([7]; po): 9.83e-05 s⁻¹
- AUC ([7]; po, AUC0 ⟶240, PO 5 mg/kg): 614 ng·h/mL
- AUC ([7]; po, AUC0 ⟶∞, PO 5 mg/kg): 810 ng·h/mL
- IC50 (hERG potassium channel): 580 nM
- Cells with multiple aberrations (femur bone marrow cells; [11]): 0%
- Total altered metaphases (%) (femur bone marrow cells; [11]): 0.8 ± 0.4%
- cells with aberration, Double fragment (femur bone marrow cells; [11]): 0%
- cells with aberration, Single fragment (femur bone marrow cells; [11]): 0.8%
- cells with aberration, exchanges (femur bone marrow cells; [11]): 0%
- cells with aberration, gaps (femur bone marrow cells; [11]): 0%
- Cells with multiple aberrations (femur bone marrow cells; [12]): 0%
- Total altered metaphases (%) (femur bone marrow cells; [12]): 1.4 ± 0.5%
- cells with aberration, Double fragment (femur bone marrow cells; [12]): 0%
- cells with aberration, Single fragment (femur bone marrow cells; [12]): 1.2%
- cells with aberration, exchanges (femur bone marrow cells; [12]): 0%
- cells with aberration, gaps (femur bone marrow cells; [12]): 0.2%
- Cells with multiple aberrations (femur bone marrow cells; 1 mg/kg PO single dose, males): 0%
- Total altered metaphases (%) (femur bone marrow cells; 1 mg/kg PO single dose, males): 1.2 ± 0.5%
- cells with aberration, Double fragment (femur bone marrow cells; 1 mg/kg PO single dose, males): 0%
- cells with aberration, Single fragment (femur bone marrow cells; 1 mg/kg PO single dose, males): 1.2%
- cells with aberration, exchanges (femur bone marrow cells; 1 mg/kg PO single dose, males): 0%
- cells with aberration, gaps (femur bone marrow cells; 1 mg/kg PO single dose, males): 0%
- Cells with multiple aberrations (femur bone marrow cells; 20 mg/kg PO single dose, males): 0%
- Total altered metaphases (%) (femur bone marrow cells; 20 mg/kg PO single dose, males): 1.6 ± 0.6%
- cells with aberration, Double fragment (femur bone marrow cells; 20 mg/kg PO single dose, males): 0%
- cells with aberration, Single fragment (femur bone marrow cells; 20 mg/kg PO single dose, males): 0.6%
- cells with aberration, exchanges (femur bone marrow cells; 20 mg/kg PO single dose, males): 0%
- cells with aberration, gaps (femur bone marrow cells; 20 mg/kg PO single dose, males): 1.0%
- fraction of original concentration ([8]; distilled water): 97.03%
- fraction of original concentration ([8]; physiological solution pH 7.4): 99.38%
- fraction of original concentration ([8]; salt solution pH 4.0): 98.05%
- fraction of original concentration ([8]; salt solution pH 7.0): 99.95%
- effect on deficit in novel object recognition (male BALB/c mice): partially reverse
- signs of toxicity (Wistar rats [9]): No signs of toxicity
- Fabs (Pharmacokinetics in dogs; AVN-101 PO 10 mg/kg vs IV 2 mg/kg): 4.6%
- Cmax (Pharmacokinetics in dogs; iv, 1 mg/kg): 13.7 ng/mL
- Tmax (Pharmacokinetics in dogs; iv, 1 mg/kg): 1 min
- half-life (Pharmacokinetics in dogs; iv, 1 mg/kg): 20.9 min
- AUC (Pharmacokinetics in dogs; iv, 2 mg/kg): 498 ng·h/mL
- Cmax (Pharmacokinetics in dogs; iv, 2 mg/kg): 3740 ng/mL
- Tmax (Pharmacokinetics in dogs; iv, 2 mg/kg): 1 min
- half-life (Pharmacokinetics in dogs; iv, 2 mg/kg): 29.8 min
- AUC (Pharmacokinetics in dogs; po, 5 mg/kg): 31.6 ng·h/mL
- Cmax (Pharmacokinetics in dogs; po, 5 mg/kg): 9.1 ng/mL
- Tmax (Pharmacokinetics in dogs; po, 5 mg/kg): 240 min
- AUC (Pharmacokinetics in dogs; po, 10 mg/kg): 114 ng·h/mL
- Cmax (Pharmacokinetics in dogs; po, 10 mg/kg): 23 ng/mL
- Tmax (Pharmacokinetics in dogs; po, 10 mg/kg): 60 min
- half-life (Pharmacokinetics in dogs; po, 10 mg/kg): 366 min
- half-life at 1 µM ([10]; T1/2, +NADPH+UDPGA): 26.2 min
- half-life at 2 µM ([10]; T1/2, +NADPH+UDPGA): 58.9 min
- half-life at 1 µM ([10]; T1/2, +NADPH): 24.8 min
- half-life at 2 µM ([10]; T1/2, +NADPH): 87.1 min
- metabolism with UDPGA only ([10]; phase 2 co-factor UDPGA only): no metabolism
- Ki (5-HT1B receptor): 720 nM
